Measured values as given in ChEMBL document CHEMBL4145481, “Synthesis and biological evaluation of novel bavachinin analogs as anticancer agents” (Eur J Med Chem, 2018).

Tests used:
[1] = tested on: MCF7; test: Cytotoxicity against human MCF7 cells assessed as growth inhibition at 50 uM after 48 hrs by SRB assay relative to control; format: functional; details: MCF7, 48 h, read-out: GI
How it was run: (§1)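 SRB growth-inhibition run in RPMI-1640/10% FBS at 37°C, 5% CO₂. Cell lines were seeded (PC-3 7000, MCF-7 8000, A549 7500, HCT-116 7000/well) and attached 24 h. The treatment series included 50 μM, with 48 h exposure. Cells were cold-TCA fixed and stained with 0.4% SRB. Dye was solubilized in 10 mM Tris pH 10.4 and read at 540 nm against untreated control.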

[2] = tested on: HCT-116; test: Cytotoxicity against human HCT116 cells assessed as growth inhibition at 50 uM after 48 hrs by SRB assay relative to control; format: functional; details: HCT-116, 48 h, read-out: GI; how it was run: as §1
[3] = tested on: PC-3; test: Cytotoxicity against human PC3 cells assessed as growth inhibition at 50 uM after 48 hrs by SRB assay relative to control; format: functional; details: PC-3, 48 h, read-out: GI; how it was run: as §1
[4] = tested on: A549; test: Cytotoxicity against human A549 cells assessed as growth inhibition at 50 uM after 48 hrs by SRB assay relative to control; format: functional; details: A549, 48 h, read-out: GI; how it was run: as §1
[5] = biological target: T1, Peroxisome proliferator-activated receptor gamma (Mus musculus, UniProt P37238); test: Agonist activity at mouse PPARgamma expressed in 293T cells by dual luciferase reporter gene assay; format: cell-based
T1 sequence (P37238 whole entry): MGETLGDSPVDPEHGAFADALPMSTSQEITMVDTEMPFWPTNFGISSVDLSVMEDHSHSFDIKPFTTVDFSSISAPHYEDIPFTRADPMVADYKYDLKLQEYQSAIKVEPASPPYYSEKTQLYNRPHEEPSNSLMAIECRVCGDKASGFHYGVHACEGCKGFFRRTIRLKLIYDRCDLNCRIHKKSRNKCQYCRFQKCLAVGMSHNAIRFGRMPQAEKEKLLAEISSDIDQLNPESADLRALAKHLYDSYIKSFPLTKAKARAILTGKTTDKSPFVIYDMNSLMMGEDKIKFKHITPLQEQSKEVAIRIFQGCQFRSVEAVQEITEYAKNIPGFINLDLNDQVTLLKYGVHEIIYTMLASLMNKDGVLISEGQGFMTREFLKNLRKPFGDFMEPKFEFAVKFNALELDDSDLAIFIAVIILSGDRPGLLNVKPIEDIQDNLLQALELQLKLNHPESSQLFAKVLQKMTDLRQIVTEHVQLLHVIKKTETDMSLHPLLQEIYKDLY

[6] = tested on: PC-3; test: Cytotoxicity against human PC3 cells assessed as growth inhibition after 48 hrs by SRB assay; format: functional, cell-based; details: PC-3, 48 h
How it was run: (§2)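 Cells were grown in RPMI-1640 with 10% FBS and penicillin/streptomycin at 37°C, 5% CO₂. Seeding was PC-3 7000, MCF-7 8000, A549 7500 and HCT-116 7000 cells/well, with 24 h attachment. Cells were exposed to 1, 5, 10, 30 and 50 μM for 48 h, with a 5-fluorouracil reference. Cells were TCA-fixed (1 h, 4°C) and stained with 0.4% SRB. Bound dye was dissolved in 10 mM Tris pH 10.4 and read at 540 nm. IC50 came from the concentration-response.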

[7] = tested on: HCT-116; test: Cytotoxicity against human HCT116 cells assessed as growth inhibition after 48 hrs by SRB assay; format: functional, cell-based; details: HCT-116, 48 h; how it was run: as §2
[8] = tested on: MCF7; test: Cytotoxicity against human MCF7 cells assessed as growth inhibition after 48 hrs by SRB assay; format: functional, cell-based; details: MCF7, 48 h; how it was run: as §2
[9] = tested on: A549; test: Cytotoxicity against human A549 cells assessed as growth inhibition after 48 hrs by SRB assay; format: functional, cell-based; details: A549, 48 h; how it was run: as §2

SMILES	inhibition of growth at 50 µM [1] [%]	inhibition of growth at 50 µM [2] [%]	inhibition of growth at 50 µM [3] [%]	inhibition of growth at 50 µM [4] [%]	EC50 [5] [µM]	IC50 [6] [µM]	IC50 [7] [µM]	IC50 [8] [µM]	IC50 [9] [µM]
COc1ccc([C@@H]2C/C(=N/OCc3cn(-c4ccc(O)cc4)nn3)c3cc(CC=C(C)C)c(OC)cc3O2)cc1	63	65	64	52					
COc1ccc([C@@H]2C/C(=N/OCc3cn(-c4ccc(Cl)cc4C)nn3)c3cc(CC=C(C)C)c(OC)cc3O2)cc1	37	20	49	35					
COc1ccc([C@@H]2C/C(=N/OCc3cn(-c4ccc(NC(C)=O)cc4)nn3)c3cc(CC=C(C)C)c(OC)cc3O2)cc1	0	6	2	19					
COc1cc2c(cc1CC=C(C)C)C(=O)C[C@@H](c1ccc(OC(C)=O)cc1)O2					0.78				
COc1ccc([C@@H]2C/C(=N/OCc3cn(-c4ccc(C#N)cc4)nn3)c3cc(CC=C(C)C)c(OC)cc3O2)cc1	40	50	50	42					
COc1cc2c(cc1CCC(C)C)C(=O)C[C@@H](c1ccc(O)cc1)O2	81	77	78	75		36.3	34.3	34.5	30.5
COc1ccc([C@@H]2C/C(=N/OCc3cn(-c4ccc(C(=O)c5ccccc5)cc4)nn3)c3cc(CC=C(C)C)c(OC)cc3O2)cc1	41	52	40	34					
COc1ccc([C@@H]2C/C(=N/OCc3cn(-c4cccnc4Cl)nn3)c3cc(CC=C(C)C)c(OC)cc3O2)cc1	35	47	44	58					
COc1ccc([C@@H]2C/C(=N/OCc3cn(-c4ccc(NC(=O)c5ccccc5)cc4)nn3)c3cc(CC=C(C)C)c(OC)cc3O2)cc1	4	8	22	31					
COc1cc2c(cc1CC=C(C)C)C(=O)C[C@@H](c1ccc(OC(=O)c3ccc([N+](=O)[O-])cc3)cc1)O2					0.43				
C#CCO/N=C1/C[C@@H](c2ccc(OC)cc2)Oc2cc(OC)c(CC=C(C)C)cc21	61	65	41	64					
COc1ccc([C@@H]2C/C(=N/O)c3cc(CC=C(C)C)c(OC)cc3O2)cc1	63	47	45	66					
COc1cc2c(cc1CC=C(C)C)/C(=N/O)C[C@@H](c1ccc(O)cc1)O2	93	99	81	80		31.6	29.7	23.6	11.4
COc1ccc([C@@H]2C/C(=N/OCc3cn(-c4ccccc4CO)nn3)c3cc(CC=C(C)C)c(OC)cc3O2)cc1	100	100	100	100		26.6	29.9	23.4	30.7
COc1cc2c(cc1CC=C(C)C)C(=O)C[C@@H](c1ccc(Oc3ccc(Br)cc3)cc1)O2	68	76	55	72					
